Measurements published in ChEMBL document CHEMBL4732169, “Design and synthesis of mycobacterial pks13 inhibitors: Conformationally rigid tetracyclic molecules” (Eur J Med Chem, 2021).
In brackets after ≈: the same amount, converted by molar mass.

What was measured:
[1] = test system: Mycobacterium tuberculosis; assay: Antitubercular activity against drug susceptible Mycobacterium tuberculosis V4207 by MABA assay; assay type: functional
In short: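 Microplate alamar blue assay (MABA) against each Mtb strain, either H37Rv or a clinical isolate (drug-susceptible, MDR or XDR). MIC taken as the lowest concentration giving at least 90% reduction of the bacterial growth signal. Each value is the average of three individual measurements.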

Vero = assay: Cytotoxicity against African green monkey Vero cells incubated for 72 hrs in DEME medium; assay type: cell-based; conditions: Chlorocebus sabaeus
[2] = test system: Mycobacterium tuberculosis; assay: Binding affinity to wild type Mycobacterium tuberculosis Pks13-TE expressed in Escherichia coli BL21(DE3)pLysS assessed as change in melting temperature at protein to compound molar ratio of 1:10 incubated for 30 mins by nanoDSF assay
In short: (§1)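 Recombinant N-Mbp-His-tagged Pks13-TE domain of Mtb Pks13 (Rv3800c), expressed in E. coli BL21(DE3)pLysS after 0.5 mM IPTG induction and purified to >95%. Protein was incubated with compound (stock in DMSO) in 100 mM NaCl, 20 mM Tris-HCl pH 8.0 for 30 min, with a DMSO blank. nanoDSF ramp 30–90 °C at 2 °C/min, read as the F350/F330 ratio. Tm shift averaged from three measurements.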

[3] = test system: Mycobacterium tuberculosis; assay: Antitubercular activity against Mycobacterium tuberculosis H37Rv assessed as bacterial growth inhibition incubated for 4 days by MABA assay; assay type: functional; conditions: time 4 day
[4] = Selective index, ratio of CC50 for African green monkey Vero cells to IC50 for Mycobacterium tuberculosis H37Rv
In short: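 Vero (African green monkey kidney) cytotoxicity measured by alamar blue assay to give IC50. SI calculated as IC50(Vero)/MIC(H37Rv).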

[5] = test system: Mycobacterium tuberculosis; assay: Binding affinity to wild type Mycobacterium tuberculosis Pks13-TE expressed in Escherichia coli BL21(DE3)pLysS assessed as change in melting temperature at protein to compound molar ratio of 1:5 incubated for 30 mins by nanoDSF assay; in short: as §1
Escherichia coli [6] = assay: Antibacterial activity against Escherichia coli AB1157 assessed as inhibition of bacterial growth measured after 18 hrs by two fold serial dilution method; assay type: functional
In short: (§2)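 Bacteria grown overnight at 37 °C in TSB without antibiotics. Compound in DMSO was serially diluted two-fold to final […] and mixed with an equal volume of bacteria. MIC was read after 18 h at 37 °C; three experiments per condition.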

Bacillus subtilis = assay: Antibacterial activity against Bacillus subtilis168 assessed as inhibition of bacterial growth measured after 18 hrs by two fold serial dilution method; assay type: functional; conditions: subsp. subtilis str. 168; in short: as §2
[7] = test system: Mycobacterium tuberculosis; assay: Inhibition of Mycobacterium tuberculosis Pks13-TE using 4-MUH as substrate by measuring fluorescence product for every 10 mins for 60 mins
In short: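 Pks13-TE thioesterase activity measured with the fluorogenic substrate 4-methylumbelliferyl heptanoate at 20 µM final, in 0.1 M Tris-HCl pH 7.0. Compound was serially diluted from 20 µM down to about 0.0195 µM, or DMSO was added. Points were run in triplicate and averaged to build concentration-response curves for IC50.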

Escherichia coli [8] = assay: Antibacterial activity against Escherichia coli DH5-alpha assessed as inhibition of bacterial growth measured after 18 hrs by two fold serial dilution method; assay type: functional; in short: as §2
Staphylococcus aureus = assay: Antibacterial activity against Staphylococcus aureus Newman assessed as inhibition of bacterial growth measured after 18 hrs by two fold serial dilution method; assay type: functional; in short: as §2
[9] = test system: Mycobacterium tuberculosis; assay: Potency index, ratio of MIC for TAM16 to MICfor test compound for antitubercular activity against Mycobacterium tuberculosis H37Rv assessed as bacterial growth inhibition incubated for 4 days by MABA assay; assay type: functional; conditions: time 4 day

With `C[C@H]1COc2c(N3CCN(C)CC3)c(F)cc3c(=O)c(C(=O)O)cn1c23.C[C@H]1COc2c(N3CCN(C)CC3)c(F)cc3c(=O)c(C(=O)O)cn1c23.O` [LEVOFLOXACIN] the “MIC=<90” value [1] was 0.125 µg/mL.
For `COc1ccc2c(c1)[nH]c(=O)c1c2oc2ccc(O)c(CN3CCCCC3)c21`, the IC50 (Vero) was 64 µg/mL (≈ 169 µM), the ΔTm [2] was 9 °C and the “MIC=<90” value [3] was 0.25 µg/mL (≈ 0.661 µM). The “Ratio CC50/IC50” value [4] was 256 and the ΔTm [5] was 8.7 °C.
For `CCNC(=O)c1c(-c2ccc(F)cc2)oc2ccc(O)c(CN3CCCCC3)c12`, the “MIC=<90” value [3] was 4 µg/mL (≈ 10.1 µM).
For `O=c1[nH]c2c(Cl)cccc2c2oc3ccc(O)c(CN4CCCCC4)c3c12`, the “MIC=<90” value [3] was 1 µg/mL (≈ 2.61 µM).
In the case of `COc1ccc2oc3c4ccccc4oc(=O)c3c2c1C(=O)N1CCCCC1`, the “MIC=<90” value [3] is reported as >64 µg/mL.
For `O=c1[nH]c2cc(O)ccc2c2oc3ccc(O)c(CN4CCCCC4)c3c12`, the IC50 (Vero) was 4 µg/mL (≈ 11 µM), the MIC (Escherichia coli [6]) was > 25 µg/mL and the MIC (Bacillus subtilis) was > 25 µg/mL. For the same compound, the INH [7] was 0.58 µM, the ΔTm [2] was 9.4 °C and the “MIC=<90” value [3] was 0.0313 µg/mL (≈ 0.0859 µM). The “Ratio CC50/IC50” value [4] was 64, the MIC (Escherichia coli [8]) was > 25 µg/mL and the ΔTm [5] was 7.5 °C. The MIC (Staphylococcus aureus) was > 25 µg/mL and the “MIC=<90” value [1] was 0.0313 µg/mL (≈ 0.0859 µM).
For `NNC(=O)c1ccncc1` [ISONIAZID], the “MIC=<90” value [1] was 0.04 µg/mL (≈ 0.292 µM).
For `NC[C@H]1O[C@H](O[C@H]2[C@H](O)[C@@H](O[C@H]3O[C@H](CO)[C@@H](O)[C@H](N)[C@H]3O)[C@H](N)C[C@@H]2N)[C@H](O)[C@@H](O)[C@@H]1O` [KANAMYCIN], the MIC (Escherichia coli [6]) was 9.39 µg/mL (≈ 19.4 µM), the MIC (Bacillus subtilis) was 9.39 µg/mL (≈ 19.4 µM) and the MIC (Escherichia coli [8]) was 2.34 µg/mL (≈ 4.83 µM). The MIC (Staphylococcus aureus) was 2.34 µg/mL (≈ 4.83 µM) and the “MIC=<90” value [1] was 2 µg/mL (≈ 4.13 µM).
For `CCNC(=O)c1c(-c2ccc(OC)cc2)oc2ccc(O)c(CN3CCCCC3)c12`, the “MIC=<90” value [3] was 2 µg/mL (≈ 4.9 µM).
For `CCOC(=O)c1c(-c2ccccc2)sc2ccc(O)c(CN3CCCCC3)c12`, the ΔTm [2] was 3.3 °C, the “MIC=<90” value [3] was 16 µg/mL (≈ 40.5 µM) and the ΔTm [5] was 3.2 °C.
For `CCOC(=O)c1c(-c2ccccc2)oc2cc(Br)c(O)c(CN3CCCCC3)c12`, the “MIC=<90” value [3] was 32 µg/mL (≈ 69.8 µM).
With `CNC(=O)c1c(-c2ccc(O)cc2)oc2ccc(O)c(CN3CCCCC3)c12` the “MIC=<90” value [3] was 0.0313 µg/mL (≈ 0.0823 µM).
With `O=c1[nH]c2ccc(F)cc2c2oc3ccc(O)c(CN4CCCCC4)c3c12` the IC50 (Vero) was 16 µg/mL (≈ 43.7 µM), the “MIC=<90” value [3] was 1 µg/mL (≈ 2.73 µM) and the “Ratio CC50/IC50” value [4] was 16.
In the case of `O=c1oc2ccccc2c2oc3cc(Br)c(O)c(CN4CCCCC4)c3c12`, the “MIC=<90” value [3] is reported as >64 µg/mL.
For `CO[C@H]1/C=C/O[C@@]2(C)Oc3c(C)c(O)c4c(O)c(c(/C=N/N5CCN(C)CC5)c(O)c4c3C2=O)NC(=O)/C(C)=C\C=C\[C@H](C)[C@H](O)[C@@H](C)[C@@H](O)[C@@H](C)[C@H](OC(C)=O)[C@@H]1C` [RIFAMPIN], the “MIC=<90” value [1] was 0.0625 µg/mL (≈ 0.0759 µM).
In the case of `O=c1oc2ccccc2c2[nH]c3ccc(O)c(CN4CCCCC4)c3c12`, the ΔTm [2] is reported as 3.1 °C, the “MIC=<90” value [3] is reported as 32 µg/mL (≈ 91.8 µM) and the ΔTm [5] is reported as 0.8 °C.
With `O=c1oc2cc(O)ccc2c2oc3ccc(O)c(CN4CCCCC4)c3c12` the “MIC=<90” value [3] was 0.0039 µg/mL (≈ 0.0107 µM) and the Ratio [9] was 8.
In the case of `CCOC(=O)c1c(-c2ccccc2)oc2ccc(OC)c(C(=O)N3CCCCC3)c12`, the “MIC=<90” value [3] is reported as >64 µg/mL.
With `O=c1[nH]c2c(F)cccc2c2oc3ccc(O)c(CN4CCCCC4)c3c12` the “MIC=<90” value [3] was 0.5 µg/mL (≈ 1.36 µM).
For `O=c1oc2ccccc2c2oc3ccc(O)c(CN4CCCCC4)c3c12`, the “MIC=<90” value [3] was 0.125 µg/mL (≈ 0.358 µM).
For `O=c1[nH]c2ccccc2c2oc3ccc(O)c(CN4CCCCC4)c3c12`, the ΔTm [2] was 10.2 °C, the “MIC=<90” value [3] was 0.25 µg/mL (≈ 0.718 µM) and the ΔTm [5] was 9.6 °C.
With `COc1cc2c(cc1C(=O)N1CCCCC1)oc1c3ccccc3oc(=O)c21` the “MIC=<90” value [3] was >64 µg/mL.
In the case of `CC1COc2c(N3CCN(C)CC3)c(F)cc3c(=O)c(C(=O)O)cn1c23` (stereo not drawn) [OFLOXACIN], the “MIC=<90” value [1] is reported as 0.5 µg/mL (≈ 1.38 µM).
In the case of `CCNC(=O)c1c(-c2ccccc2)oc2ccc(O)c(CN3CCCCC3)c12`, the “MIC=<90” value [3] is reported as 4 µg/mL (≈ 10.6 µM).
In the case of `CCOC(=O)c1c(-c2ccccc2)oc2ccc(O)c(CN3CCCCC3)c12`, the INH [7] is reported as 4.6 µM and the “MIC=<90” value [3] is reported as 2 µg/mL (≈ 5.27 µM).
In the case of `O=c1[nH]c2cc(F)ccc2c2oc3ccc(O)c(CN4CCCCC4)c3c12`, the IC50 (Vero) is reported as 16 µg/mL (≈ 43.7 µM), the “MIC=<90” value [3] is reported as 0.5 µg/mL (≈ 1.36 µM) and the “Ratio CC50/IC50” value [4] is reported as 32.
For `O=c1[nH]c2cc(Cl)ccc2c2oc3ccc(O)c(CN4CCCCC4)c3c12`, the IC50 (Vero) was 32 µg/mL (≈ 83.6 µM), the “MIC=<90” value [3] was 0.5 µg/mL (≈ 1.31 µM) and the “Ratio CC50/IC50” value [4] was 64.
For `O=c1[nH]c2ccc(O)cc2c2oc3ccc(O)c(CN4CCCCC4)c3c12`, the IC50 (Vero) was 16 µg/mL (≈ 43.9 µM), the ΔTm [2] was 8.5 °C and the “MIC=<90” value [3] was 1 µg/mL (≈ 2.74 µM). For the same compound, the “Ratio CC50/IC50” value [4] was 16 and the ΔTm [5] was 7.4 °C.
With `O=c1[nH]c2cc(Br)ccc2c2oc3ccc(O)c(CN4CCCCC4)c3c12` the IC50 (Vero) was 64 µg/mL (≈ 150 µM), the “MIC=<90” value [3] was 0.5 µg/mL (≈ 1.17 µM) and the “Ratio CC50/IC50” value [4] was 128.
For `CN[C@H](CC(C)C)C(=O)N[C@H]1C(=O)N[C@@H](CC(N)=O)C(=O)N[C@H]2C(=O)N[C@H]3C(=O)N[C@H](C(=O)N[C@H](C(=O)O)c4cc(O)cc(O)c4-c4cc3ccc4O)[C@H](O)c3ccc(c(Cl)c3)Oc3cc2cc(c3O[C@@H]2O[C@H](CO)[C@@H](O)[C@H](O)[C@H]2O[C@H]2C[C@](C)(N)[C@H](O)[C@H](C)O2)Oc2ccc(cc2Cl)[C@H]1O` [VANCOMYCIN], the MIC (Escherichia coli [6]) was > 25 µg/mL, the MIC (Bacillus subtilis) was > 25 µg/mL and the MIC (Escherichia coli [8]) was > 25 µg/mL. The MIC (Staphylococcus aureus) was 0.39 µg/mL (≈ 0.269 µM).
In the case of `CN(C)[C@@H]1C(O)=C(C(N)=O)C(=O)[C@@]2(O)C(O)=C3C(=O)c4c(O)cccc4[C@@](C)(O)[C@H]3C[C@@H]12` [TETRACYCLINE], the MIC (Escherichia coli [6]) is reported as 1.56 µg/mL (≈ 3.51 µM), the MIC (Bacillus subtilis) is reported as > 25 µg/mL and the MIC (Escherichia coli [8]) is reported as 0.78 µg/mL (≈ 1.76 µM). For the same compound, the MIC (Staphylococcus aureus) was 0.2 µg/mL (≈ 0.45 µM).
In the case of `CCOC(=O)c1c(-c2ccccc2)oc2cc(C(=O)N3CCCCC3)c(OC)cc12`, the “MIC=<90” value [3] is reported as >64 µg/mL.
For `COc1ccc2[nH]c(=O)c3c(oc4ccc(O)c(CN5CCCCC5)c43)c2c1`, the “MIC=<90” value [3] was 4 µg/mL (≈ 10.6 µM).
In the case of `CCOC(=O)c1c(-c2ccccc2)[nH]c2ccc(O)c(CN3CCCCC3)c12`, the “MIC=<90” value [3] is reported as >32 µg/mL.
In the case of `O=c1[nH]c2ccc(Br)cc2c2oc3ccc(O)c(CN4CCCCC4)c3c12`, the “MIC=<90” value [3] is reported as 32 µg/mL (≈ 74.9 µM).
With `O=c1oc2ccccc2c2sc3ccc(O)c(CN4CCCCC4)c3c12` the ΔTm [2] was 9.1 °C, the “MIC=<90” value [3] was 1 µg/mL (≈ 2.74 µM) and the ΔTm [5] was 7.9 °C.
In the case of `O=c1[nH]c2ccc(Cl)cc2c2oc3ccc(O)c(CN4CCCCC4)c3c12`, the “MIC=<90” value [3] is reported as 1 µg/mL (≈ 2.61 µM).
